{"source": "ChEMBL document CHEMBL1121938", "about": "“Hypocholesterolemic and antiaggregatory properties of 2-hydroxytetronic acid redox analogues an their relationship to clofibric acid” (1982)", "key": {"[1]": {"tested_on": "Rattus norvegicus", "test": "Effect of compound on liver TG levels in male Dawley rats at the dose of 0.4 mmol/kg", "assay_type": "functional", "parameters": "unit: g/100 g wet liver", "how_it_was_run": "(§1)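 Male Sprague-Dawley rats (180-210 g) were kept on a high-cholesterol diet for 1 week before and throughout treatment. Groups of n = 6 received drug in 0.25% methylcellulose orally twice daily for 14 days, or vehicle. After a 16-18 h fast, livers were excised at day +14 and homogenized in 0.1 M Tris-HCl pH 7.2 with 1.15% KCl. Lipids were extracted from 25% w/v homogenate and reported as g/100 g wet liver ± SD; groups compared by ANOVA and Duncan's test.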"}, "[2]": {"tested_on": "Rattus norvegicus", "test": "Effect of compound was measured on serum total triglycerides in male Dawley rats at the dose of 0.4 mmol/kg (day-1).", "assay_type": "functional, organism-based", "how_it_was_run": "(§2)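 Serum triglycerides were measured with an enzymatic triglyceride reagent on a bichromatic analyzer. Rats were male Sprague-Dawley (180-210 g) fed a high-cholesterol diet, n = 6 per group, dosed orally twice daily for 14 days in 0.25% methylcellulose or vehicle. They were fasted 16-18 h before blood collection on days -1, +4, +7, +10 (orbital plexus, light ether) and +14 (aorta). Analysis was repeated-measures ANOVA with Duncan's test.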"}, "[3]": {"tested_on": "Rattus norvegicus", "test": "Effect of compound was measured on serum total triglycerides in male Dawley rats at the dose of 0.4 mmol/kg (day+4).", "assay_type": "functional, organism-based", "how_it_was_run": "as §2"}, "[4]": {"test": "Effect of compound was measured on serum heparin-MnCl2 precipated ipoprotein Dawley rats at 0.4 mmol/kg dose(day-1).", "assay_type": "functional", "how_it_was_run": "(§3)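 Cholesterol-fed male Sprague-Dawley rats, n = 6 per group, given compound or 0.25% methylcellulose orally twice daily for 14 days, and fasted 16-18 h before each bleed (days -1, +4, +7, +10, +14). Heparin-MnCl2 precipitable lipoprotein cholesterol was taken as serum total cholesterol minus α-lipoprotein cholesterol. It is reported as a ratio to α-LP cholesterol ± SD. Analysis was ANOVA with repeated measures and Duncan's test.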"}, "[5]": {"tested_on": "Rattus norvegicus", "test": "Effect of compound was measured on serum alpha-lipoprotein in male Dawley rats at the dose of 0.4 mmol/kg (day-1).", "assay_type": "functional, organism-based", "how_it_was_run": "(§4)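 Male Sprague-Dawley rats (180-210 g) fed a high-cholesterol diet for 1 week before and throughout dosing. Groups of n = 6 were dosed orally twice daily for 14 days in 0.25% methylcellulose, with vehicle controls. Rats were fasted 16-18 h before orbital bleeds on days -1, +4, +7 and +10, and by aortic exsanguination on day +14. Serum α-lipoprotein cholesterol was measured by polyanionic precipitation, in mg/dL ± SD.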"}, "[6]": {"tested_on": "Rattus norvegicus", "test": "Effect of compound was measured on serum total cholesterol in male Dawley rats at the dose of 0.4 mmol/kg (day+14).", "assay_type": "functional, organism-based", "how_it_was_run": "(§5)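 Serum total cholesterol was measured enzymatically on a bichromatic analyzer. Serum was separated after clotting on ice (2000g, 10 min), held at 4 °C and assayed within 48 h. Rats were male Sprague-Dawley on a high-cholesterol diet, n = 6, dosed orally twice daily for 14 days in 0.25% methylcellulose (1.0 mL/100 g). They were fasted 16-18 h before each bleed. Results are in mg/dL ± SD.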"}, "[7]": {"test": "Effect of compound was measured on serum heparin-MnCl2 precipated ipoprotein Dawley rats at 0.4 mmol/kg dose(day+7).", "assay_type": "functional", "how_it_was_run": "as §3"}, "[8]": {"test": "Effect of compound was measured on serum heparin-MnCl2 precipated ipoprotein Dawley rats at 0.4 mmol/kg dose(day+4).", "assay_type": "functional", "how_it_was_run": "as §3"}, "[9]": {"test": "Effect of compound was measured on serum heparin-MnCl2 precipated ipoprotein Dawley rats at 0.4 mmol/kg dose(day+14).", "assay_type": "functional", "how_it_was_run": "as §3"}, "[10]": {"tested_on": "Rattus norvegicus", "test": "Effect of compound was measured on serum total cholesterol in male Dawley rats at the dose of 0.4 mmol/kg (day+4).", "assay_type": "functional, organism-based", "how_it_was_run": "as §5"}, "[11]": {"tested_on": "Rattus norvegicus", "test": "Effect of compound was measured on serum total cholesterol in male Dawley rats at the dose of 0.4 mmol/kg (day-1).", "assay_type": "functional, organism-based", "how_it_was_run": "as §5"}, "[12]": {"tested_on": "Rattus norvegicus", "test": "Effect of compound was measured on serum total triglycerides in male Dawley rats at the dose of 0.4 mmol/kg (day+10).", "assay_type": "functional, organism-based", "how_it_was_run": "as §2"}, "[13]": {"tested_on": "Rattus norvegicus", "test": "Effect of compound on liver CH levels in male Dawley rats at the dose of 0.4 mmol/kg", "assay_type": "functional", "parameters": "unit: g/100 g wet liver", "how_it_was_run": "as §1"}, "[14]": {"tested_on": "Rattus norvegicus", "test": "Effect of compound was measured on serum alpha-lipoprotein in male Dawley rats at the dose of 0.4 mmol/kg (day+10).", "assay_type": "functional, organism-based", "how_it_was_run": "as §4"}, "[15]": {"test": "Effect of compound on liver to body weight ratio in male Dawley rats at the dose of 0.4 mmol/kg", "assay_type": "functional", "how_it_was_run": "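Male Sprague-Dawley rats (180-210 g) were kept on a cholesterol-rich diet and dosed orally twice daily for 14 days in 0.25% methylcellulose; vehicle controls received the same; n = 6 per group. After a 16-18 h fast, rats were exsanguinated at day +14. Livers were removed, rinsed in ice-cold buffer, blotted and weighed, and related to body weight. Data were analysed by repeated-measures ANOVA with Duncan's multiple range test.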"}, "[16]": {"tested_on": "Rattus norvegicus", "test": "Effect of compound was measured on serum total cholesterol in male Dawley rats at the dose of 0.4 mmol/kg (day+7).", "assay_type": "functional, organism-based", "how_it_was_run": "as §5"}, "[17]": {"tested_on": "Rattus norvegicus", "test": "Effect of compound was measured on serum alpha-lipoprotein in male Dawley rats at the dose of 0.4 mmol/kg (day14).", "assay_type": "functional, organism-based", "how_it_was_run": "as §4"}, "[18]": {"tested_on": "Rattus norvegicus", "test": "Effect of compound was measured on serum alpha-lipoprotein in male Dawley rats at the dose of 0.4 mmol/kg (day+4).", "assay_type": "functional, organism-based", "how_it_was_run": "as §4"}, "[19]": {"test": "Effect of compound was measured on serum heparin-MnCl2 precipated ipoprotein Dawley rats at 0.4 mmol/kg dose(day+10).", "assay_type": "functional", "how_it_was_run": "as §3"}, "[20]": {"tested_on": "Rattus norvegicus", "test": "Effect of compound was measured on serum total cholesterol in male Dawley rats at the dose of 0.4 mmol/kg (day+10).", "assay_type": "functional, organism-based", "how_it_was_run": "as §5"}, "[21]": {"tested_on": "Rattus norvegicus", "test": "Effect of compound was measured on serum total triglycerides in male Dawley rats at the dose of 0.4 mmol/kg (day+14).", "assay_type": "functional, organism-based", "how_it_was_run": "as §2"}, "[22]": {"tested_on": "Rattus norvegicus", "test": "Effect of compound was measured on serum total triglycerides in male Dawley rats at the dose of 0.4 mmol/kg (day+7).", "assay_type": "functional, organism-based", "how_it_was_run": "as §2"}, "[23]": {"tested_on": "Rattus norvegicus", "test": "Effect of compound was measured on serum alpha-lipoprotein in male Dawley rats at the dose of 0.4 mmol/kg (day+7).", "assay_type": "functional, organism-based", "how_it_was_run": "as §4"}}}
{"smiles": "NC1=C(O)C(=O)C(c2ccc(Cl)cc2)O1", "note": "(stereo not drawn)", "values": [{"measurement": "Liver TG", "setting": "[1]", "result": 2.8}, {"measurement": "Serum total triglycerides", "setting": "[2]", "result": 179, "unit": "mg/dL"}, {"measurement": "Serum total triglycerides", "setting": "[3]", "result": 147, "unit": "mg/dL"}, {"measurement": "Ratio", "setting": "[4]", "result": 3.65}, {"measurement": "alpha-lipoprotein cholesterol", "setting": "[5]", "result": 43.8, "unit": "mg/dL"}, {"measurement": "serum total cholesterol", "setting": "[6]", "result": 278, "unit": "mg/dL"}, {"measurement": "Ratio", "setting": "[7]", "result": 5.59}, {"measurement": "Ratio", "setting": "[8]", "result": 3.43}, {"measurement": "Ratio", "setting": "[9]", "result": 6.31}, {"measurement": "serum total cholesterol", "setting": "[10]", "result": 138, "unit": "mg/dL"}, {"measurement": "serum total cholesterol", "setting": "[11]", "result": 193, "unit": "mg/dL"}, {"measurement": "Serum total triglycerides", "setting": "[12]", "result": 158, "unit": "mg/dL"}, {"measurement": "Liver CH levels", "setting": "[13]", "result": 4.03}, {"measurement": "alpha-lipoprotein cholesterol", "setting": "[14]", "result": 43.7, "unit": "mg/dL"}, {"measurement": "Ratio", "setting": "[15]", "result": 4.1}, {"measurement": "serum total cholesterol", "setting": "[16]", "result": 252, "unit": "mg/dL"}, {"measurement": "alpha-lipoprotein cholesterol", "setting": "[17]", "result": 38.8, "unit": "mg/dL"}, {"measurement": "alpha-lipoprotein cholesterol", "setting": "[18]", "result": 33.2, "unit": "mg/dL"}, {"measurement": "Ratio", "setting": "[19]", "result": 7.13}, {"measurement": "serum total cholesterol", "setting": "[20]", "result": 344, "unit": "mg/dL"}, {"measurement": "Serum total triglycerides", "setting": "[21]", "result": 119, "unit": "mg/dL"}, {"measurement": "Serum total triglycerides", "setting": "[22]", "result": 128, "unit": "mg/dL"}, {"measurement": "alpha-lipoprotein cholesterol", "setting": "[23]", "result": 43, "unit": "mg/dL"}]}
